Measurements reported in ChEMBL document CHEMBL1221342, “Synthesis and in vitro antitumor activity of new 4,5-dihydropyrazole derivatives” (Bioorg Med Chem, 2010).
pIC50: −log10 of the molar value.

Key:
HL-60(TB) = assay: Growth inhibition of human HL-60(TB) cells after 48 hrs by SRB assay; format: functional; settings: HL-60, 48 h
How it was run: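 NCI 60-cell-line screen: cells grown in RPMI1640 with 5% fetal calf serum and 2 mM L-glutamine, preincubated 24 h, then exposed to compound in DMSO at five concentrations (10^-4 to 10^-8 M) for 48 h continuous exposure. Growth estimated by sulforhodamine B protein assay; reported as pGI50 (-log molar concentration inhibiting net cell growth by 50%).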

K562 = assay: Growth inhibition of human K562 cells after 48 hrs by SRB assay; format: functional; settings: K562, 48 h
How it was run: (§1)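 NCI 60-cell-line screen. Cells grown in RPMI1640 with 5% fetal calf serum and 2 mM L-glutamine, with inoculum density set by cell line. Preincubated 24 h, then given compound in DMSO at 10^-4 to 10^-8 M (five 10-fold steps) for 48 h continuous exposure. Growth measured by SRB protein assay. GI50, TGI and LC50 reported as –log molar.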

SR = assay: Growth inhibition of human SR cells after 48 hrs by SRB assay; format: functional; how it was run: as §1
EKVX = assay: Growth inhibition of human EKVX cells after 48 hrs by SRB assay; format: functional; how it was run: as §1
HOP-62 = assay: Growth inhibition of human HOP62 cells after 48 hrs by SRB assay; format: functional; settings: HOP-62, 48 h; how it was run: as §1
NCI-H322M = assay: Growth inhibition of human NCI-H322M cells after 48 hrs by SRB assay; format: functional; how it was run: as §1
NCI-H460 [1] = assay: Growth inhibition of human NCI-H460 cells after 48 hrs by SRB assay; format: functional; settings: NCI-H460, 48 h; how it was run: as §1
HCC 2998 = assay: Growth inhibition of human HCC2998 cells after 48 hrs by SRB assay; format: functional; settings: HCC 2998, 48 h; how it was run: as §1
HCT-116 = assay: Growth inhibition of human HCT116 cells after 48 hrs by SRB assay; format: functional; settings: HCT-116, 48 h; how it was run: as §1
HCT-15 = assay: Growth inhibition of human HCT15 cells after 48 hrs by SRB assay; format: functional; settings: HCT-15, 48 h; how it was run: as §1
HT-29 = assay: Growth inhibition of human HT-29 cells after 48 hrs by SRB assay; format: functional; settings: HT-29, 48 h; how it was run: as §1
SW-620 = assay: Growth inhibition of human SW620 cells after 48 hrs by SRB assay; format: functional; settings: SW-620, 48 h; how it was run: as §1
SF-268 = assay: Growth inhibition of human SF268 cells after 48 hrs by SRB assay; format: functional; settings: SF-268, 48 h; how it was run: as §1
SF-295 = assay: Growth inhibition of human SF295 cells after 48 hrs by SRB assay; format: functional; settings: SF-295, 48 h; how it was run: as §1
SF-539 = assay: Growth inhibition of human SF539 cells after 48 hrs by SRB assay; format: functional; settings: SF-539, 48 h; how it was run: as §1
SNB-75 = assay: Growth inhibition of human SNB75 cells after 48 hrs by SRB assay; format: functional; settings: SNB-75, 48 h; how it was run: as §1
U-251 = assay: Growth inhibition of human U251 cells after 48 hrs by SRB assay; format: functional; settings: U-251, 48 h; how it was run: as §1
Malme-3M = assay: Growth inhibition of human MALME-3M cells after 48 hrs by SRB assay; format: functional; how it was run: as §1
M14 = assay: Growth inhibition of human M14 cells after 48 hrs by SRB assay; format: functional; settings: M14, 48 h; how it was run: as §1
MDA-MB-435 = assay: Growth inhibition of human MDA-MB-435 cells after 48 hrs by SRB assay; format: functional; settings: MDA-MB-435, 48 h; how it was run: as §1
SK-MEL-28 = assay: Growth inhibition of human SK-MEL-28 cells after 48 hrs by SRB assay; format: functional; settings: SK-MEL-28, 48 h; how it was run: as §1
SK-MEL-5 = assay: Growth inhibition of human SK-MEL-5 cells after 48 hrs by SRB assay; format: functional; settings: SK-MEL-5, 48 h; how it was run: as §1
UACC-62 = assay: Growth inhibition of human UACC62 cells after 48 hrs by SRB assay; format: functional; settings: UACC-62, 48 h; how it was run: as §1
IGROV-1 = assay: Growth inhibition of human IGROV1 cells after 48 hrs by SRB assay; format: functional; settings: IGROV-1, 48 h; how it was run: as §1
OVCAR-4 = assay: Growth inhibition of human OVCAR4 cells after 48 hrs by SRB assay; format: functional; settings: OVCAR-4, 48 h; how it was run: as §1
OVCAR-8 = assay: Growth inhibition of human OVCAR8 cells after 48 hrs by SRB assay; format: functional; settings: OVCAR-8, 48 h; how it was run: as §1
NCI/ADR-RES = assay: Growth inhibition of human NCI/ADR-RES cells after 48 hrs by SRB assay; format: functional; how it was run: as §1
SK-OV-3 = assay: Growth inhibition of human SKOV3 cells after 48 hrs by SRB assay; format: functional; settings: SK-OV-3, 48 h; how it was run: as §1
786-0 = assay: Growth inhibition of human 786-0 cells after 48 hrs by SRB assay; format: functional; settings: 786-0, 48 h; how it was run: as §1
CAKI-1 = assay: Growth inhibition of human Caki1 cells after 48 hrs by SRB assay; format: functional; settings: CAKI-1, 48 h; how it was run: as §1
UO-31 = assay: Growth inhibition of human UO31 cells after 48 hrs by SRB assay; format: functional; settings: UO-31, 48 h; how it was run: as §1
DU-145 = assay: Growth inhibition of human DU145 cells after 48 hrs by SRB assay; format: functional; settings: DU-145, 48 h; how it was run: as §1
[2] = Growth inhibition of human Hs 578T cells after 48 hrs by SRB assay; format: functional; how it was run: as §1
T47D = assay: Growth inhibition of human T47D cells after 48 hrs by SRB assay; format: functional; how it was run: as §1
NCI-H460 [3] = assay: Cytotoxicity against human NCI-H460 cells after 72 hrs by SRB assay; format: functional, cell-based; settings: NCI-H460, 72 h
How it was run: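 NCI-H460 (ATCC) cells seeded in 96-well plates in growth medium. Scalar drug concentrations added 24 h after plating, then 72 h exposure. Surviving cells stained with sulforhodamine B, OD read at 570 nm. IC50 (50% growth inhibition) fitted from dose–response curves. Mean ± SE of at least three independent experiments.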

In the case of `CCN(CC)c1ccc(C2=NN(C(C)=O)C(c3cc(OC)c(OC)c(OC)c3)C2)cc1` (stereo not drawn), the GI50 (HL-60(TB)) was 126 nM, the TGI (HL-60(TB); read-out: pTGI (converted)) was 501 nM and the GI50 (K562) was 631 nM. For the same compound, the TGI (K562; read-out: pTGI (converted)) was > 100000 nM, the GI50 (SR) was 63.1 nM and the TGI (SR; read-out: pTGI (converted)) was 631 nM. It also gave a GI50 (EKVX) of 398 nM, a TGI (EKVX; read-out: pTGI (converted)) of 2510 nM and a GI50 (HOP-62) of 1580 nM. The TGI (HOP-62; read-out: pTGI (converted)) was 25100 nM, the GI50 (NCI-H322M) was 501 nM and the TGI (NCI-H322M; read-out: pTGI (converted)) was 12600 nM. For the same compound, the GI50 (NCI-H460 [1]) was 398 nM, the TGI (NCI-H460 [1]; read-out: pTGI (converted)) was 2000 nM and the GI50 (HCC 2998) was 794 nM. For the same compound, the TGI (HCC 2998; read-out: pTGI (converted)) was 7940 nM, the GI50 (HCT-116) was 316 nM and the TGI (HCT-116; read-out: pTGI (converted)) was 12600 nM. The GI50 (HCT-15) was 398 nM, the GI50 (HT-29) was 398 nM and the TGI (HT-29; read-out: pTGI (converted)) was 1580 nM. The GI50 (SW-620) was 316 nM, the TGI (SW-620; read-out: pTGI (converted)) was 15800 nM and the GI50 (SF-268) was 794 nM. It also gave a TGI (SF-268; read-out: pTGI (converted)) of 20000 nM, a GI50 (SF-295) of 200 nM and a TGI (SF-295; read-out: pTGI (converted)) of 631 nM. For the same compound, the GI50 (SF-539) was 316 nM, the TGI (SF-539; read-out: pTGI (converted)) was 631 nM and the GI50 (SNB-75) was 251 nM. The TGI (SNB-75; read-out: pTGI (converted)) was 631 nM, the GI50 (U-251) was 398 nM and the TGI (U-251; read-out: pTGI (converted)) was 12600 nM. The GI50 (Malme-3M) was 200 nM, the TGI (Malme-3M; read-out: pTGI (converted)) was 25100 nM and the GI50 (M14) was 398 nM. The TGI (M14; read-out: pTGI (converted)) was 3160 nM, the GI50 (MDA-MB-435) was 158 nM and the TGI (MDA-MB-435; read-out: pTGI (converted)) was 398 nM. It also gave a GI50 (SK-MEL-28) of 794 nM, a TGI (SK-MEL-28; read-out: pTGI (converted)) of 20000 nM and a GI50 (SK-MEL-5) of 398 nM. The TGI (SK-MEL-5; read-out: pTGI (converted)) was 3980 nM, the GI50 (UACC-62) was 316 nM and the TGI (UACC-62; read-out: pTGI (converted)) was 12600 nM. For the same compound, the GI50 (IGROV-1) was 794 nM, the TGI (IGROV-1; read-out: pTGI (converted)) was 31600 nM and the GI50 (OVCAR-4) was 631 nM. For the same compound, the TGI (OVCAR-4; read-out: pTGI (converted)) was 25100 nM, the GI50 (OVCAR-8) was 398 nM and the TGI (OVCAR-8; read-out: pTGI (converted)) was 5010 nM. It also gave a GI50 (NCI/ADR-RES) of 200 nM, a TGI (NCI/ADR-RES; read-out: pTGI (converted)) of 501 nM and a GI50 (SK-OV-3) of 398 nM. For the same compound, the TGI (SK-OV-3; read-out: pTGI (converted)) was 15800 nM, the GI50 (786-0) was 501 nM and the TGI (786-0; read-out: pTGI (converted)) was 12600 nM. For the same compound, the GI50 (CAKI-1) was 126 nM, the TGI (CAKI-1; read-out: pTGI (converted)) was 20000 nM and the GI50 (UO-31) was 398 nM. It also gave a TGI (UO-31; read-out: pTGI (converted)) of 15800 nM, a GI50 (DU-145) of 398 nM and a TGI (DU-145; read-out: pTGI (converted)) of 2000 nM. It also gave a GI50 [2] of 316 nM, a TGI ([2]; read-out: pTGI (converted)) of 25100 nM and a GI50 (T47D) of 200 nM. The TGI (T47D; read-out: pTGI (converted)) was 20000 nM and the pIC50 (NCI-H460 [3]) was 6.01.
